The record followed here is ChEMBL document CHEMBL1250464, “The marine sponge metabolite mycothiazole: a novel prototype mitochondrial complex I inhibitor” (Bioorg Med Chem, 2010).

The test system of data set [1] is T47D. As to the kind of experiment: Inhibition of hypoxia-induced HIF-1 activation in human T47D cells at 0.1 to 1000 nM by luciferase reporter gene assay. The format is cell-based. The gist of the method: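 T47D cells (DMEM/F12, 10% FBS) carrying the pHRE3-TK-Luc HIF-1 luciferase reporter were exposed to hypoxia (1% O₂) for 16 h with compound at 0.1, 0.3, 1, 3, 10, 30, 100 and 1000 nM. Cycloheximide at 100 μM served as positive control. Data are from one representative triplicate experiment, mean ± SD.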
A general note: A reporter such as luciferase makes a cellular process visible.

The test system of data set [2] is T47D. Nature of the data set: Reduction of hypoxia-induced VEGF mRNA expression in human T47D cells at 0.1 uM treated after 16 hrs of hypoxia by RT-PCR analysis. The class given is functional, cell-based. The gist of the method:
(§1)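 T47D cells were held at 1% O₂ for 16 h with or without compound. Total RNA was isolated and target mRNA was quantified by real-time RT-PCR, normalized to 18S rRNA, and expressed relative to the normoxic control. Values are averages of two independent experiments.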

Data set [3] relates to T47D. As to the kind of experiment: Reduction of hypoxia-induced GLUT1 mRNA expression in human T47D cells at 0.1 uM treated after 16 hrs of hypoxia by RT-PCR analysis. The format is functional, cell-based. In short, it runs like this: as §1
Data set [4] relates to T47D. Nature of the data set: Inhibition of electron transport protein complex 1-mediated cellular respiration in digitonin-permeabilized human T47D cells at 30 nM presence of succinate. The format is cell-based.
The subject of another data set is MDA-MB-231. Nature of the data set: Cytotoxicity against human MDA-MB-231 cells assessed as inhibition of cell proliferation after 48 hrs by SRB assay. The format is functional, cell-based. On the technique in general: In SRB staining, fixed cells bind dye roughly in proportion to their protein.
A short description of data set [5]: Neurotoxicity in Wistar rat cerebellar granule neurons assessed as cell death at 10 nM after 24 hrs using propidium iodide and Hoescht 33342 staining. The format is toxicity, cell-based. The conditions noted are these: neuron, 0.01 µM. In short, it runs like this:
(§2)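 Primary cerebellar granule neurons from 6-7-day-old Wistar rat pups, cultured 6-10 days at 37 °C. Cells exposed to compound for 24 h, then stained 20 min with Hoechst 33342 (5 μg/mL) and propidium iodide (1 μg/mL) in pH 7.3 buffer. At least 100 cells scored per treatment. Scoring: PI+ = late apoptotic/necrotic; PI− with condensed or fragmented nuclei = apoptotic; PI− with swollen, fragmented nuclei = early necrotic.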

Data set [6] is described as follows: Neurotoxicity in Wistar rat cerebellar granule neurons assessed as attached dead cells at 0.1 uM after 24 hrs using propidium iodide and Hoescht 33342 staining. The format is toxicity, cell-based. Conditions: neuron. The gist of the method: as §2
Data set [7] deals with T47D. As to the kind of experiment: Reduction of hypoxia-induced secreted VEGF protein level in human T47D cells after 16 hrs by ELISA. The class given is functional, cell-based. In short, it runs like this: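 T47D cells exposed to 1% O2 or 10 μM 1,10-phenanthroline for 16 h with or without compound. Secreted VEGF in conditioned medium measured by ELISA and normalized to cellular protein (micro BCA). Mean with SD, N = 3. One-way ANOVA with Bonferroni post hoc test.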
Background: ELISA stands for enzyme-linked immunosorbent assay.

Data set [8] deals with T47D. Nature of the data set: Inhibition of 1,10-phenanthroline-induced HIF-1 activation in human T47D cells at up to 10 uM by luciferase reporter gene assay. The format is cell-based. In short, it runs like this: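 T47D cells carrying the pHRE3-TK-Luc HIF-1 luciferase reporter. HIF-1 induced chemically with 10 μM 1,10-phenanthroline. Compound tested at concentrations up to 10 μM.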

The subject of data set [9] is T47D. Nature of the data set: Reduction of hypoxia-induced VEGF mRNA expression in human T47D cells treated after 16 hrs of hypoxia by RT-PCR analysis. The class given is functional, cell-based. The gist of the method: (§3)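 T47D cells held at 1% O2 for 16 h with or without compound. Total RNA measured by real-time RT-PCR, normalized to 18S rRNA, and expressed relative to the normoxic control. Mean of two independent experiments.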

Data set [10] deals with T47D. As to the kind of experiment: Reduction of hypoxia-induced GLUT1 mRNA expression in human T47D cells treated after 16 hrs of hypoxia by RT-PCR analysis. The format is functional, cell-based. In short, it runs like this:
as §3

The subject of data set [11] is T47D. As to the kind of experiment: Inhibition of tumor angiogenesis in human T47D cells in conditioned medium at 10 nM treated after 16 hrs of hypoxia by HUVEC-based tube formation assay. The class given is functional, cell-based. The gist of the method:
(§4)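 Conditioned media collected from T47D cells treated for 16 h, normoxic or hypoxic (1% O2), with or without compound (10 nM). Media applied to HUVECs for tube formation. Relative tube length and branching points counted in three random fields, mean with SD. One-way ANOVA with Bonferroni post hoc test.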

The subject of data set [12] is T47D. As to the kind of experiment: Inhibition of tumor angiogenesis in human T47D cells in normoxic conditioned medium at 10 nM by HUVEC-based tube formation assay. The format is functional, cell-based. In short, it runs like this:
as §4

For data set [13], the system named is T47D. Nature of the data set: Inhibition of hypoxia-induced HIF-1alpha protein accumulation in human T47D cell nucleus at 10 to 100 nM treated after 4 hrs of hypoxia by Western blotting. The class given is functional, cell-based. The gist of the method:
(§5)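 Nuclear extracts prepared from T47D cells held at 1% O2 for 4 h with or without compound. HIF-1α and HIF-1β protein levels determined by western blot.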

For data set [14], the system named is T47D. Nature of the data set: Inhibition of hypoxia-induced HIF-1beta protein accumulation in human T47D cell nucleus at 10 to 100 nM treated after 4 hrs of hypoxia by Western blotting. The class given is functional, cell-based. The gist of the method: as §5
Data set [15] concerns T47D. Nature of the data set: Inhibition of oxygen consumption in human T47D cells. The class given is functional, cell-based. The gist of the method: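 Oxygen consumption measured with a Clark-type electrode in non-permeabilized T47D cells. Rotenone served as the complex I reference. Data given as % inhibition versus untreated control, averaged over three independent experiments with SD.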

The test system of data set [16] is T47D. Nature of the data set: Inhibition of electron transport protein complex 2-mediated cellular respiration in digitonin-permeabilized human T47D cells at 10 to 30 nM presence of succinate. The format is cell-based. In short, it runs like this: (§6)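 Clark-type oxygen electrode used to follow O2 consumption in T47D cells permeabilized with 10 μM digitonin. Substrates and inhibitors added one after another at set times. For complex I, respiration was started with malate/pyruvate, compound (10 nM) was added, then succinate was added to feed complex II.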

The subject of data set [17] is T47D. As to the kind of experiment: Inhibition of electron transport protein complex 3-mediated cellular respiration in digitonin-permeabilized human T47D cells at 10 to 30 nM presence of succinate. The format is cell-based. The gist of the method:
as §6

Data set [18] deals with T47D. Nature of the data set: Inhibition of electron transport protein complex 4-mediated cellular respiration in digitonin-permeabilized human T47D cells at 10 to 30 nM presence of succinate. The format is cell-based.
The subject of data set [19] is T47D. Nature of the data set: Inhibition of electron transport protein complex 1-mediated cellular respiration in digitonin-permeabilized human T47D cells at 10 nM presence of succinate. The class given is cell-based. In short, it runs like this: as §6
The subject of data set [20] is T47D. As to the kind of experiment: Cytotoxicity against human T47D cells assessed as inhibition of cell proliferation after 48 hrs by SRB assay relative to control. The format is functional. Further details: scale not given: the % may be the effect or the level left.
The nature of data set [21]: Neurotoxicity in Wistar rat cerebellar granule neurons assessed as apoptotic cells at 0.01 uM after 24 hrs using propidium iodide and Hoescht 33342 staining. The conditions noted are these: neuron. The format is toxicity, cell-based. The gist of the method:
as §2

The source made the active and inactive calls. The calls are words filed in the database; no cut-off is given here.

Consider `C=CC/C=C\Cc1csc(C(C)(C)[C@H](O)C/C=C/C(O)(CO)CCNC(=O)OC)n1` (stereo not given in full), for which the inhibition entry with T47D [1], with T47D [2] and in the data set on T47D [3] was “inactive” throughout. Besides, in the data set with T47D [4], the inhibition result was “Active”. Also, the outcome in the data set on MDA-MB-231 was Active.

Take `C=C(C)[C@H]1Cc2c(ccc3c2O[C@@H]2COc4cc(OC)c(OC)cc4[C@@H]2C3=O)O1` [ROTENONE]: the values for the Activity result in data set [5] and in data set [6] were “Toxic” and 60%, respectively.

`C=CC/C=C\Cc1csc(C(C)(C)[C@H](O)C/C=C\C(=C)CCNC(=O)OC)n1` [MYCOTHIAZOLE]: the result in the data set with T47D [7] and with MDA-MB-231 was Active. Besides, the inhibition entry in the data set on T47D [1], in the data set on T47D [11], in the data set with T47D [13] and in the data set with T47D [19] was “Active” each time. Besides, the inhibition result in the data set with T47D [8], with T47D [12], with T47D [14], with T47D [16], in the data set on T47D [17] and in the data set with T47D [18] was “inactive” throughout. In addition, the inhibition result in the data set with T47D [9], with T47D [10] and in the data set with T47D [15] was “Dose-dependent effect” each time. Further, the Activity with T47D [20] is listed as 55%; in data set [5] it was “Toxic”; in [21] it was 85%.

With `C=CC/C=C\Cc1csc(C(C)(C)[C@@H](C/C=C\C(=C)CCNC(=O)OC)OC(C)=O)n1`, the inhibition entry in the data set on T47D [1] is “Active”. The inhibition entry in the data set on T47D [9] and in the data set on T47D [10] was “Dose-dependent effect” in each case. The Activity with T47D [20] is reported as 55%. Moreover, in the data set on MDA-MB-231, the outcome was Active.
